Compound activity as filed in PubChem.
An excerpt weighted towards active compounds, which were near 3.8% of everything screened.
FN deposition inh: fibronectin deposition inhibition; 0.086% of 350,000 active; inhibition, % at 12.6 µM; AH1F fibroblasts, Alexa488-fibronectin deposition fluorescence, overnight;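 active = mean inhibition across replicates of 30% or more, regardless of how many single replicates reach that level; inconclusive = mean under 30% yet at least half of replicates reach 30%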;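 note: positive control wells lacked labelled fibronectin entirely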
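material = AH1F fibroblast monolayer depositing Alexa488-labelled fibronectin into matrix | amount = 10000 AH1F cells/well | buffer or medium = DMEM plus 2% serum, read in PBS | incubation = 1 h cell adhesion before compound, then overnight fibronectin incubation | detection = fluorescence at 485 nm excitation, 525 nm emission | evaluation = percent inhibition as loss of matrix-bound fibronectin fluorescence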
DENV2 CPE rescue: inhibitors of DENV2 cytopathic effect | AID 651640 | CPE inhibition, % at 9.99 µM | DENV2-infected cells, cytopathic effect rescue, plate reader | 1.7% of 350,000 active; in the data active = CPE inhibition above about 20%, passing the limit was not always enough; inconclusive = no clear call, values can overlap the other calls; tested in BHK-21 cells;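 note: 0% = median of neutral control wells and 100% = median of positive control wells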
SIRT5 inh: sirtuin-5 (human) deacylase inhibition | inhibition, % at 15 µM | 1.1% of 330,000 active | AID 652115 | Purified SirT5, succinyl-peptide AMC, trypsin-coupled fluorescence; in the data active = inhibition above about 15%; inconclusive = no clear call, values can overlap the other calls
Target sequence (Q9NXA8 whole entry, looked up): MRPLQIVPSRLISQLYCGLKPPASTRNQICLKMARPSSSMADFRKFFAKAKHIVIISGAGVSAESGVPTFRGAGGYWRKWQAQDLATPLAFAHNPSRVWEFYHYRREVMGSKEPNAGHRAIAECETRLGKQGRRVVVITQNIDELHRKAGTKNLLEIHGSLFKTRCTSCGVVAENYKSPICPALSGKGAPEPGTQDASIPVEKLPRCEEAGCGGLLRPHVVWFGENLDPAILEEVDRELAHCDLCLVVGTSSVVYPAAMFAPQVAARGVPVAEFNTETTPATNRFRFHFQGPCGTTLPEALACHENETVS
ARNT TACC3 PPI: disrupts binding between human ARNT and TACC3. Q9Y6A5. AlphaScreen His-ARNT PAS-B/GST-TACC3 binding, luminescence; TACC3 fragment carries E629A point mutation. inhibition, % at 9.99 µM. 0.66% of 390,000 active. AID 623870;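 active = mean inhibition of replicates at least 50% and at least half of replicates each reaching 50%; inconclusive = half or more replicates reach 50% but mean below 50%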;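 note: 0% = complete ARNT plus TACC3 wells and 100% = ARNT alone without TACC3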
XiGFP reactiv: X-chromosome reactivation activator; activation, % at 7.58 µM; XiGFP mouse fibroblasts, % GFP-positive cells imaging, 3 d; cells co-treated with 5-aza-dC sensitizer; scaled so ellipticine positive control = 100%; 0.055% of 360,000 active; AID 743238;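 active = mean normalized replicate activation at least 10% and every replicate at or above 10%; inconclusive = only one of the two criteria met; inactive = mean below 10% and not all replicates reach 10%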;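 note: 0% = median of on-plate neutral control wells and 100% = ellipticine 6 µM median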
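material = 68-5-11 XiGFP fibroblast line | medium = DMEM plus 5-aza-dC sensitizer | schedule = 3 days compound exposure | benchmarks = positive control ellipticine, 6 µM final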
FGF22 binding: shifts melting point of recombinant human FGF22. Q9HCT0. recombinant FGF22 thermal shift, SYPRO orange fluorescence; percent of sucrose octasulfate shift, DMSO zero. activity (Tm shift, normalised), % at 9.99 µM. 1.5% of 340,000 active. AID 651658;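 active = mean Tm shift, scaled 0 neutral to 100 positive control, at about 1.3% or above, every replicate too, limit read from the data; inconclusive = no clear call, values can overlap the other calls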
Target sequence (Q9HCT0 whole entry, looked up): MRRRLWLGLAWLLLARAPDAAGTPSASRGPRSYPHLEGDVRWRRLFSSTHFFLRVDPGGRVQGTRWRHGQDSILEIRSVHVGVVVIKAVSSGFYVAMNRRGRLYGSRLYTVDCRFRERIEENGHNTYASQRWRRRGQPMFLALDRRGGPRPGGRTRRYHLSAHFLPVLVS
An asterisk follows results filed as active; ? = inconclusive; · = no result shown.

SMILES	FN deposition inh	DENV2 CPE rescue	SIRT5 inh	ARNT TACC3 PPI	XiGFP reactiv	FGF22 binding
c1ccc(CCNc2nc(-c3ccccn3)nc3ccccc23)cc1	11	-15	1	64*	26*	0
CCCOC(=O)c1ccc(NC(=O)c2ccccc2OC)cc1	2	-5	0	·	0	0
COc1cc(/C=N/Nc2ncc(C(F)(F)F)cc2Cl)cc(OC)c1OC	1	12	-5	·	0	43*
Cn1c(C(=O)N2CCN(c3ccc([N+](=O)[O-])cc3)CC2)cc2c(=O)[nH]c3ccccc3c21	-7	6	1	31	0	44*
O=C(/C=C/c1cn(CC(O)CN2CCCCC2)c2ccccc12)c1ccccc1 (configuration not stated)	0	27*	-6	13	1	0
O=C(c1ccc(F)cc1)N1CC(=O)N2[C@@H](CO)[C@H](c3ccc(C#CC4CC4)cc3)[C@@H]2C1	3	41*	-4	·	0	·
C[C@@H]1CCCCO[C@@H](CN(C)Cc2ccncc2)[C@@H](C)CN([C@H](C)CO)C(=O)c2cc(NS(=O)(=O)c3cn(C)cn3)ccc2O1	·	0	-2	-5	0	0
COc1ccc(S(=O)(=O)Nc2ccc3c(c2)C(=O)N([C@H](C)CO)C[C@H](C)[C@H](CN(C)Cc2ccc(C(F)(F)F)cc2)OCCCC[C@H](C)O3)cc1	-3	1	39*	0	0	0
CCOc1ccc(NC(=O)CN(C)C(=O)c2cc([N+](=O)[O-])ccc2Sc2ccccc2)cc1OCC	-9	-5	3	10	0	19*
C[C@@H]1CN([C@H](C)CO)C(=O)c2cc(N(C)C)ccc2O[C@@H](C)CCCCO[C@@H]1CN(C)S(=O)(=O)c1cn(C)cn1	2	1	0	-13	0	0
COc1ccc2c3c([nH]c2c1)[C@@H](CO)N(C(=O)c1ccc(F)cc1)CC31CCN(C(=O)CC2CC2)CC1	·	6	·	·	0	0
CCc1nnc(NS(=O)(=O)c2ccc(NC(=O)c3ccccc3)cc2)s1	5	·	6	25	0	0
C[C@H](CO)N1C[C@H](C)[C@H](CN(C)C(=O)Nc2ccccc2)Oc2ccc(NC(=O)c3ccncc3)cc2C1=O	·	17	-1	1	0	0
CCOc1cc(C2NC(=O)NC(C)=C2C(=O)OCc2ccccc2)ccc1O (configuration not stated)	·	8	-1	44*	·	0
CCCNC(=O)N(C)C[C@H]1Oc2cc(-c3ccccc3F)ccc2S(=O)(=O)N([C@H](C)CO)C[C@H]1C	1	·	·	·	-1	·
Cc1ccccc1S(=O)(=O)N1C(c2ccc(Cl)cc2)CC=C(C(=O)O)C1c1cccc(Cl)c1 (configuration not stated)	3	67*	·	·	0	1
CC(=NNC(=S)N(Cc1ccccn1)Cc1ccccn1)c1cnccn1	14	2	-1	64*	0	0
O=C(/C=C/c1ccc(Cl)cc1Cl)Nc1cccc(S(=O)(=O)NC2=NCCC2)c1	33*	3	-1	-5	0	0
CCCNC(=O)[C@H]1[C@H](CO)[C@H]2Cn3c(ccc(-c4ccc(OC)cc4)c3=O)[C@H]2N1CCC	·	13	16*	-3	0	0
C[C@H]1CC=CC[C@@H](c2cccc(Cl)c2)NC(=O)[C@H](C)N(C)C(=O)c2ccccc2O1 (mixture of isomers)	5	·	·	·	0	·
c1ccc(OCCOCCOc2ccccc2)cc1	0	·	·	28	0	42
CC(C)(O)C#Cc1cccc(-c2nc(C(=O)N[C@@H]3CCN(Cc4ccccc4)C3)cc3c2[C@H](CCO)N(S(=O)C(C)(C)C)C3)c1 (some centres not stated)	2	4	1	·	0	0
COc1ccccc1-c1cn(CC[C@@H]2CC[C@H](NC(=O)Cc3ccccn3)[C@H](CO)O2)nn1	-1	40*	-2	-3	0	0
C[C@@H]1CCCCO[C@@H](CN(C)S(=O)(=O)c2ccccc2)[C@H](C)CN([C@H](C)CO)C(=O)c2cc(NS(=O)(=O)c3ccc(Cl)cc3)ccc2O1	5	-5	14	21	0	0
Cc1ccccc1-c1cnc2c(c1)C(=O)N([C@H](C)CO)C[C@@H](C)[C@@H](CN(C)C(=O)CC1CC1)O2	4	3	0	-4	4	0
SMILES	FN deposition inh	DENV2 CPE rescue	SIRT5 inh	ARNT TACC3 PPI	XiGFP reactiv	FGF22 binding
O=C(N[C@H]1CC[C@H](CCNS(=O)(=O)c2ccc(Cl)cc2)O[C@H]1CO)c1ccccn1	7	60*	·	-3	0	0
COc1ccc(N2C(=O)CC(Nc3ccc(C(=O)O)cc3)C2=O)cc1OC (configuration not stated)	1	-6	-1	8	0	43*
Cc1ccc(-c2ccc([C@@H]3[C@H]4CN(C(=O)c5ccncc5)CC(=O)N4[C@H]3CO)cc2)cc1	·	-9	-4	·	0	·
COc1ccc(N2C(=O)CC(NNc3ncc(Cl)cc3Cl)C2=O)cc1 (configuration not stated)	-13	·	-1	68*	0	0
N#C[C@@H]1[C@H](c2ccccc2-c2ccccc2)[C@H](CO)N1C(=O)Cc1cccnc1	-4	-1	4	·	0	0
O=C(CN1CCOCC1)N1CCCCN2[C@H](CO)[C@H](c3ccc(C#Cc4ccccc4F)cc3)[C@@H]2C1	·	48*	5	-8	0	-1
CO[C@H]1CN(C)C(=O)c2cc(NC(=O)c3ccccc3F)ccc2OC[C@H](C)N(CC2CCOCC2)C[C@H]1C	3	81*	7	2	0	·
C[C@H](CO)N1C[C@H](C)[C@H](CN(C)C)OCCCC[C@H](C)Oc2ccc(NS(=O)(=O)c3ccc(Cl)cc3)cc2C1=O	·	?	-3	1	0	-1
CCCCc1cc(=O)oc2cc(C)cc(OCC(=O)N3CCC(C(N)=O)CC3)c12	·	61*	-5	-29	·	0
C[C@H](NC(=O)c1nc[nH]c1C(=O)N(C)Cc1ccccc1)c1ccccc1	7	2	-5	3	0	0
CC1CCc2c(sc3ncn(Cc4ccc(C(=O)O)cc4)c(=O)c23)C1 (configuration not stated)	1	-1	-4	-6	0	43*
